pIC50: −log10 of the molar value. Values joined by “and” are separate entries in the source; they are usually repeats but may differ in a detail not shown here. Identical values can stand only once.
Experiments:
BT-549 = assay: Cytotoxicity against NCI tumor panel, BT-549 breast cancer cell line; assay type: functional, cell-based; details: Homo sapiens
In short: (§1)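 NCI cell-line panel screen run by the National Cancer Institute; sulforhodamine B (SRB) readout after 48-h drug incubation.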

HOP-62 = assay: Cytotoxicity against NCI tumor panel, HOP-62 non small-cell lung cancer cell line; assay type: functional, cell-based; details: Homo sapiens; in short: as §1
MDA-MB-231 = assay: Cytotoxicity against NCI tumor panel, MDA-MB-231/ATCC breast cancer cell line; assay type: functional, cell-based; details: Homo sapiens
In short: (§2)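 Performed by NCI with the sulforhodamine B (SRB) method on its human tumour cell panel, using a 48-h drug incubation.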

KM12 = assay: Cytotoxicity against NCI tumor panel, KM12 colon cancer cell line; assay type: functional, cell-based; details: Homo sapiens; in short: as §2
Mus musculus [1] = species on record: Mus musculus; assay: Hematological effects in female CDF1 mice at the dose of 50 ug, in platelet cells; assay type: functional
In short: (§3)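 Non-tumor-bearing female CDF1 mice, 10 per group. Drugs were dissolved in DMSO, diluted in 30% DMSO/0.5% glucose, and given as a single ip dose on day 1 (doses per kg). Blood was sampled on day 27 for WBC, platelet, RBC and MCHC counts. Values are medians of 10 mice.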

NCI-H23 = assay: Cytotoxicity against NCI tumor panel, NCI-H 23 non small-cell lung cancer cell line; assay type: functional, cell-based; details: Homo sapiens; in short: as §2
Mus musculus [2] = species on record: Mus musculus; assay: Body weight change between days 0 and the day when the animal weight was the lowest; assay type: functional
In short: (§4)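 Male BDF1 mice, 4-6 weeks old, 6 per group, were given 10⁵ L1210 cells ip on day 0. Drug in DMF was diluted in 30% DMSO/0.5% glucose and given ip on days 1, 5 and 9. %ILS = (T/C − 1) × 100 on median survival of dying animals only; 30-day survivors noted separately. Group weight change was taken from day 0 to the lowest-weight day.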

SF-539 = assay: Cytotoxicity against NCI tumor panel, SF-539 CNS cancer cell line; assay type: functional, cell-based; details: Homo sapiens; in short: as §2
SW-620 = assay: Cytotoxicity against NCI tumor panel, SW_620 colon cancer cell line; assay type: functional, cell-based; details: Homo sapiens; in short: as §2
SK-MEL-28 = assay: Cytotoxicity against NCI tumor panel, SK-MEL28 melanoma cancer cell line; assay type: functional, cell-based; details: Homo sapiens; in short: as §2
HOP-92 = assay: Cytotoxicity against NCI tumor panel, HOP-92 non small-cell lung cancer cell line; assay type: functional, cell-based; details: Homo sapiens; in short: as §1
Mus musculus [3] = species on record: Mus musculus; assay: Hematological effects in female CDF1 mice at the dose of 50 ug, in red blood cells; assay type: functional; in short: as §3
Hs-578T = assay: Cytotoxicity against NCI tumor panel, HS 578T breast cancer cell line; assay type: functional, cell-based; details: Homo sapiens; in short: as §2
Mus musculus [4] = assay: Antitumor activity in BDF1 male mice bearing L1210 Leukemia at a dose of 42 ug/kg; survivors for 30 days was reported; assay type: functional; in short: as §4
PC-3 = assay: Cytotoxicity against NCI tumor panel, PC-3 prostate cancer cell line; assay type: functional, cell-based; details: Homo sapiens; in short: as §2
HT-29 = assay: Cytotoxicity against NCI tumor panel, HT-29 colon cancer cell line; assay type: functional, cell-based; details: Homo sapiens; in short: as §2
SNB-19 = assay: Cytotoxicity against NCI tumor panel, SNB-19 CNS cancer cell line; assay type: functional, cell-based; details: Homo sapiens; in short: as §2
CAKI-1 = assay: Cytotoxicity against NCI tumor panel, CAKI-1 renal cancer cell line; assay type: functional, cell-based; details: Homo sapiens; in short: as §1
HCC 2998 = assay: Cytotoxicity against NCI tumor panel, HCC_2998 colon cancer cell line; assay type: functional, cell-based; details: Homo sapiens; in short: as §1
MDA-N = assay: Cytotoxicity against NCI tumor panel, MDA-N breast cancer cell line; assay type: functional, cell-based; details: Homo sapiens; in short: as §2
Mus musculus [5] = species on record: Mus musculus; assay: Hematological effects in female CDF1 mice at the dose of 50ug, in white blood cells; assay type: functional; in short: as §3
SN12C = assay: Cytotoxicity against NCI tumor panel, SN12C renal cancer cell line; assay type: functional, cell-based; details: Homo sapiens; in short: as §2
HL-60 = assay: Cytotoxicity against NCI tumor panel, HL-60(TB) leukemia cell line; assay type: functional, cell-based; details: Homo sapiens; in short: as §1
SK-OV-3 = assay: cytotoxicity against NCI tumor panel, SK-OV-3 ovarian cancer cell line; assay type: functional, cell-based; details: Homo sapiens; in short: as §2
UO-31 = assay: Cytotoxicity against NCI tumor panel, U031 renal cancer cell line; assay type: functional, cell-based; details: Homo sapiens; in short: as §2
RPMI-8226 = assay: Cytotoxicity against NCI tumor panel, RPMI-8226 leukemia cell line; assay type: functional, cell-based; details: Homo sapiens; in short: as §2
Mus musculus [6] = assay: Antitumor activity in BDF1 male mice bearing L1210 Leukemia at a dose of 25 ug/kg; survivors for 30 days was reported; assay type: functional; in short: as §4
IGROV-1 = assay: Cytotoxicity against NCI tumor panel, IGROV1 ovarian cancer cell line; assay type: functional, cell-based; details: Homo sapiens; in short: as §2
Mus musculus [7] = species on record: Mus musculus; assay: Mean body weight change
EKVX = assay: Cytotoxicity against NCI tumor panel, EKVX non small-cell lung cancer cell line; assay type: functional, cell-based; details: Homo sapiens; in short: as §1
Mus musculus [8] = assay: Antitumor activity was tested in mice and percent increase of life span at a dose of 25 ug/kg was reported; assay type: functional

CC(=O)Nc1ccc2[nH]c(C(=O)Nc3ccc4[nH]c(C(=O)N5CC(CCl)c6c5cc(O)c5ccccc65)cc4c3)cc2c1 (stereo unspecified)
pIC50 (BT-549): 8.48 | pIC50 (HOP-62): 8.90 | pIC50 (MDA-MB-231): 8.22 | pIC50 (KM12): 8.75 | Platelet (Mus musculus [1]): 1.1 10e6 ul-1 | pIC50 (NCI-H23): 8.87 | Weight (Mus musculus [2]): 23% | pIC50 (SF-539): 8.91 | pIC50 (SW-620): 8.63 | pIC50 (SK-MEL-28): 8.66 | pIC50 (HOP-92): 8.68 | RBC (Mus musculus [3]): 8.72 10e6 ul-1 | pIC50 (Hs-578T): 8.79 | No. of survivors (Mus musculus [4]): 0 | pIC50 (PC-3): 8.69 | pIC50 (HT-29): 8.87 | pIC50 (SNB-19): 8.59 | pIC50 (CAKI-1): 8.37 | pIC50 (HCC 2998): 8.39 | pIC50 (MDA-N): 8.65 | WBC (Mus musculus [5]): 13.1 10e3 ul-1 | pIC50 (SN12C): 8.52 | pIC50 (HL-60): 8.85 | pIC50 (SK-OV-3): 8.36 | pIC50 (UO-31): 8.39 | pIC50 (RPMI-8226): 8.05 | No. of survivors (Mus musculus [6]): 0 | pIC50 (IGROV-1): 9.00 | Weight (Mus musculus [7]): 16% | pIC50 (EKVX): 8.62 | ILS (Mus musculus [8]): 67% and 107%
